Assay outcomes from PubChem.
Rev-RRE block: HIV-1 Rev-RRE binding inhibitors, primary screen, biochemical, FRET, protein-RNA interaction. P05866. Rev peptide-RRE RNA binding. inhibition, % at 8 µM. 97,000 tested, 0.79% active;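 active means inhibition above the screen-wide mean plus 3 SD, cut at about 35% in these data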
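System: Cy5-labelled duplex RRE RNA binding fluorescein-labelled HIV Rev peptide; Signal: fluorescein-to-Cy5 FRET, 480 nm excitation; Also added: labelled Rev peptide; Compound: one concentration, 8 µM nominal; Buffer or medium: HEPES pH 7.5 salt buffer with EDTA; Read-out: % inhibition of FRET ratio versus controls; Schedule: 5 min preincubation and 15 min binding, 25 °C.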
DAT uptake mod: changed hDAT dopamine uptake under cocaine IC80, either direction, primary screen, cocaine antagonist project, cell-based, LLC-PK1 hDAT, [14C]-dopamine uptake, MLSMR; Sodium-dependent dopamine transporter (Homo sapiens), Q01959; B-score at 10 µM; 110,000 tested, 1.3% active; LLC-PK1 hDAT cells, [14C]-dopamine uptake with cocaine IC80; actives deviate in either direction;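 active means Z score or B-score, a plate-position-corrected score, falls beyond the plate's 99.7% confidence bounds, in either direction; inactive means both scores lie inside the 99.7% bounds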
Target sequence (Q01959 whole entry, looked up): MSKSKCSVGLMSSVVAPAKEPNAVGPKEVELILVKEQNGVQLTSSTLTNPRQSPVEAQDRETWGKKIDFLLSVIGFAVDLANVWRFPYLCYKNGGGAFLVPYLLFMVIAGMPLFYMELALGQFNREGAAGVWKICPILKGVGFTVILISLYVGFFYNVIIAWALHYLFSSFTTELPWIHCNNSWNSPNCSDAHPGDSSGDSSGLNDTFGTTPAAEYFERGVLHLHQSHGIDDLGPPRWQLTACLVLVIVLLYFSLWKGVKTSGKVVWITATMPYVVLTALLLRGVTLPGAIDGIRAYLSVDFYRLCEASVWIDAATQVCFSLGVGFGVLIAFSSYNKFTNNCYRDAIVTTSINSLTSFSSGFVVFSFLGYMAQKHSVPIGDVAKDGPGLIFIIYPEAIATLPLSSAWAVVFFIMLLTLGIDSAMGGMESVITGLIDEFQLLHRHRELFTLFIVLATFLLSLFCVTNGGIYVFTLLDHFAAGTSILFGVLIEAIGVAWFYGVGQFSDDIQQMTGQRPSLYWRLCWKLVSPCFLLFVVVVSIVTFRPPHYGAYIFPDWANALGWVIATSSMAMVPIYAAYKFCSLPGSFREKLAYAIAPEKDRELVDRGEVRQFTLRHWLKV
EphB4 antag: EphB4-ephrin-B2 interaction antagonists, primary screen, biochemical, TNYL-RAW peptide probe, fluorescence polarization. inhibition, % at 7 µM. EphB4 LBD / TNYL-RAW-Alexa532 peptide. AID 720, 2007. 97,000 tested, 0.15% active;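 active means inhibition above the screen-wide mean inhibition plus 3 SD, cut at about 15% in these data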
Cav3 T inh: Cav3.2 calcium influx blockers – cell-based, Fluo-4 calcium fluorescence, FDSS, MLSMR library, primary screen; Cav3.2-expressing cells; hits give low values; 100,000 tested, 4% active; Voltage-dependent T-type calcium channel subunit alpha-1H (Homo sapiens), O95180; B-score at 10 µM;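 active means single-dose well whose peak fluorescence ratio is a statistical outlier from its plate by either plate-standardised score or position-corrected B-score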
Of the large screens only hits and unclear results are named; the others gave an inactive call. In the library only some 5.4% were active in any assay of this set; here they are far more common.

O=[N+]([O-])c1ccc(N2CCCCC2)c(Cl)c1N1CCCCC1	none
COC(=O)C[C@H]1c2cc(C(F)(F)F)ccc2S(=O)(=O)N1C1CCCC1	none (no result: Rev-RRE block, EphB4 antag)
COC(=O)c1ccc2c(c1)NC(=O)C1CCCN21 (stereo unspecified)	Cav3 T inh -4.26 (no result: Rev-RRE block, EphB4 antag)
CC(C)(C)OC(=O)CC[C@@H](C(=O)N1CCN(C(=O)OC(C)(C)C)CC1)n1cc(C(CO)NC(=O)OC(C)(C)C)nn1 (stereo partly specified)	none (no result: Rev-RRE block, EphB4 antag)
CCOC(=O)N1CCN(S(=O)(=O)c2ccc(C)cc2)C1c1ccc(OC)cc1 (stereo unspecified)	none (no result: DAT uptake mod, Cav3 T inh)
CCCc1[nH]nc2c1C(c1ccc(OC)c(Cn3nnc4ccccc43)c1)C(C#N)=C(N)O2 (stereo unspecified)	DAT uptake mod 3.6, EphB4 antag 17
COCCCNC(=S)NNC(=O)c1cccnc1	none
CC(C)C(NC(=O)OC(C)(C)C)C(=O)N1CCCC1C(=O)NC(Cc1ccccc1)C(N)=O (stereo unspecified)	none
CN(C(=O)CSc1nc(-c2ccccc2)cn1N)C(c1ccccc1)c1ccccc1	Cav3 T inh -6.5
O=C(Nc1ccccc1)N1CCc2ccccc21	none
CC(=O)Nc1nc2ccccc2n1CCOc1ccccc1	none
CCOC(=O)N1CCN(C(=O)Cn2cc3c(n2)CCCC3)CC1	DAT uptake mod -7.9 (no result: Rev-RRE block, EphB4 antag)
CCOc1ccc(NC(=O)C/C(N)=N/O)cc1	none
OCCNc1nc(Nc2ccccc2O)nc(N2CCCC2)n1	none (no result: Rev-RRE block, EphB4 antag)
O=C1C2C3C=CC(C2C(=O)N1CCCO)C1C2C(=O)N(CCCO)C(=O)C2C31 (stereo unspecified)	none
COc1ccc(S(=O)(=O)N2CCC(n3cnc4cc(C(F)(F)F)ccc43)CC2)cc1	Cav3 T inh -6.2 (no result: Rev-RRE block, EphB4 antag)
CCOC(=O)N1CCC(n2c(SCC(=O)NCc3ccccc3)nc3ccccc3c2=O)CC1	EphB4 antag 16
Cc1ccccc1NC(=S)NC(NC(=O)C(C)(C)C)C(Cl)(Cl)Cl (stereo unspecified)	none
Cc1ccc(SCCNS(=O)(=O)c2ccc3c(c2)OCCO3)cc1	Cav3 T inh -6.9
COc1ccccc1CN(Cc1cc2cc(C)ccc2[nH]c1=O)Cc1nnnn1Cc1ccco1	Cav3 T inh -4.43
CCS(=O)(=O)n1nc(NCc2cccc(OC)c2)nc1NCc1cccc(OC)c1	Cav3 T inh -4.2
COc1ccc(-n2nc(C(=O)NCC(=O)NCc3ccc(F)cc3)c3ccccc3c2=O)c(OC)c1	none
CCOC(=O)Cc1csc(SCC(=O)Nc2cccc(Cl)c2)n1	Cav3 T inh -3.81
Cc1ccc(-c2cc(N)n(Cc3ccc(Cl)cc3)n2)cc1	Cav3 T inh -5
O=C(CSc1ncn[nH]1)N1CCN(S(=O)(=O)c2ccccc2)CC1	none
O=c1c2ccccc2nc(-c2ccco2)n1Cc1ccccc1	none
Cc1occc1-c1nnc(SCC(=O)Nc2ccc(F)cc2)n1Cc1ccccc1	Cav3 T inh -6.2
Cc1cccc(C)c1NC(=O)CSc1nnc(Cn2nnc(-c3ccccc3)n2)n1-c1ccccc1	Cav3 T inh -6.19
CCOC(=O)c1cccc(NC(=O)CSc2nnnn2CC)c1	none
CCOC(=O)N1CCC(n2c(SCC(=O)NCCC3=CCCCC3)nc3ccccc3c2=O)CC1	EphB4 antag 15, Cav3 T inh -5.1
COCCn1nnnc1CN1CCC(O)(c2cccc(C(F)(F)F)c2)CC1	none (no result: Rev-RRE block, EphB4 antag)
CN(C)C=Nc1nonc1-c1ncn[nH]1	none
CCOC(=O)CN(C(=O)Cn1nnc(-c2ccc(C)cc2)n1)C(CC)C(=O)NC1CCCC1 (stereo unspecified)	none
CCCCn1c(-c2ccccc2)cnc1SCC(=O)NCCc1ccc(OC)c(OC)c1	Cav3 T inh -4.47
CCOC(=O)CSc1nc2ccccc2c(=O)n1CC1CCCC1	Cav3 T inh -3.5
CC1CCCN(C(=O)c2ccc3c(=O)n(Cc4ccc5c(c4)OCO5)c(=S)[nH]c3c2)C1 (stereo unspecified)	Cav3 T inh -5.3
Fc1ccc(C(c2nnnn2CCc2ccccc2)N2CCCc3ccccc32)cc1 (stereo unspecified)	Cav3 T inh -7.9
CCS(=O)(=O)c1ccc2oc(SCC(=O)NC3CCCC(C)C3C)nc2c1 (stereo unspecified)	none
Cc1nn(C)c(C)c1S(=O)(=O)NC1CCCc2ccccc21 (stereo unspecified)	none
N=c1n(CCO)c2ccccc2n1CCOc1ccc(Cl)cc1Cl	DAT uptake mod 2.97
Cc1ccc(Cl)cc1N1CCN(C(=O)c2ccc(NS(=O)(=O)c3c(C)noc3C)cc2)CC1	none (no result: DAT uptake mod, Cav3 T inh)
